# Scp-1 inhibitor: blocks human Scp-1 phosphatase activity | inhibition, % at 20 µM | 340,000 compounds, 0.88% hits | Recombinant Scp1, phosphopeptide, malachite green phosphate absorbance;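 active = inhibition above about 50% at 20 µM, limit read from the data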;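 note: plate controls were DMSO wells with enzyme for no effect and wells lacking enzyme for full effect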
#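 Incubation: 45 min enzyme reaction at room temperature / System: truncated SCP-1 phosphatase (76-261aa) / Reagent: Phospho 17-mer peptide substrate / Buffer or medium: Acidic Tris acetate buffer with magnesium and detergent / Signal: absorbance at 630 nm / Doses: one concentration, 20 µM, with 1.0% DMSO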
# LMPTP block: blocks human LMPTP phosphatase; P24666; recombinant LMPTP-A, OMFP fluorogenic substrate, fluorescence intensity; inhibition, % at 20 µM; 360,000 compounds, 0.22% hits; AID 651560;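 active = compounds that cut the enzyme signal by at least half of the control window in the single-dose screen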;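 note: plate controls were DMSO wells with enzyme plus substrate for no effect and substrate without enzyme for full effect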
#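 Test system: LMPTP-A phosphatase enzyme. Amount: LMPTP-A at 0.625 nM final in the reaction. Reagent: OMFP substrate, 400 µM final. Times: 50 min at room temperature. Signal: endpoint fluorescence intensity from OMFP dephosphorylation. Read-out basis: % inhibition. Benchmarks: no-enzyme and uninhibited controls.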
# STEP block: blocks human striatal-enriched tyrosine phosphatase; P54829; recombinant STEP, OMFP fluorogenic substrate, fluorescence; inhibition, % at 20 µM; 360,000 compounds, 0.25% hits;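 active = inhibition at 20 µM, scaled per plate between control wells, above about 37%, limit read from the data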;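 note: 0% = DMSO with enzyme and substrate and 100% = substrate only without enzyme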
#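 medium = Bis-Tris buffer pH 6.0, 2.5 mM DTT, 0.005% Tween 20 | test system = STEP (striatal-enriched tyrosine phosphatase) enzyme, cell-free | measure = normalized % inhibition | compound dosing = 20 µM, 1% DMSO | also added = 25 µM OMFP | schedule = reaction 20 min, ambient temperature | measured by = fluorescence read at 480 nm ex / 540 nm em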
# SUMO1 PPI mod: alters human SUMO1 binding to SIM partners | inhibition, % at 20 µM | AID 602429 | P63165 | 360,000 compounds, 0.33% hits | SUMO1 binding to a labelled peptide, TR-FRET, 1 h; in the data active = inhibition above about 37%
# NadD block: blocks S. aureus nicotinate mononucleotide adenylyltransferase | inhibition, % at 20 µM | purified NadD enzyme, colorimetric absorbance read-out | 360,000 compounds, 0.78% hits; in the data active = inhibition above about 26%
# DNMT1 block: inhibitors of human DNMT1; inhibition (reported as % activation of signal), % at 10 µM; 360,000 compounds, 0.83% hits; P26358; DNMT1 molecular beacon, Hinp1I cleavage, fluorescence; in the data active = inhibition above about 50%
# Target sequence (P26358 504-1616 limits assumed): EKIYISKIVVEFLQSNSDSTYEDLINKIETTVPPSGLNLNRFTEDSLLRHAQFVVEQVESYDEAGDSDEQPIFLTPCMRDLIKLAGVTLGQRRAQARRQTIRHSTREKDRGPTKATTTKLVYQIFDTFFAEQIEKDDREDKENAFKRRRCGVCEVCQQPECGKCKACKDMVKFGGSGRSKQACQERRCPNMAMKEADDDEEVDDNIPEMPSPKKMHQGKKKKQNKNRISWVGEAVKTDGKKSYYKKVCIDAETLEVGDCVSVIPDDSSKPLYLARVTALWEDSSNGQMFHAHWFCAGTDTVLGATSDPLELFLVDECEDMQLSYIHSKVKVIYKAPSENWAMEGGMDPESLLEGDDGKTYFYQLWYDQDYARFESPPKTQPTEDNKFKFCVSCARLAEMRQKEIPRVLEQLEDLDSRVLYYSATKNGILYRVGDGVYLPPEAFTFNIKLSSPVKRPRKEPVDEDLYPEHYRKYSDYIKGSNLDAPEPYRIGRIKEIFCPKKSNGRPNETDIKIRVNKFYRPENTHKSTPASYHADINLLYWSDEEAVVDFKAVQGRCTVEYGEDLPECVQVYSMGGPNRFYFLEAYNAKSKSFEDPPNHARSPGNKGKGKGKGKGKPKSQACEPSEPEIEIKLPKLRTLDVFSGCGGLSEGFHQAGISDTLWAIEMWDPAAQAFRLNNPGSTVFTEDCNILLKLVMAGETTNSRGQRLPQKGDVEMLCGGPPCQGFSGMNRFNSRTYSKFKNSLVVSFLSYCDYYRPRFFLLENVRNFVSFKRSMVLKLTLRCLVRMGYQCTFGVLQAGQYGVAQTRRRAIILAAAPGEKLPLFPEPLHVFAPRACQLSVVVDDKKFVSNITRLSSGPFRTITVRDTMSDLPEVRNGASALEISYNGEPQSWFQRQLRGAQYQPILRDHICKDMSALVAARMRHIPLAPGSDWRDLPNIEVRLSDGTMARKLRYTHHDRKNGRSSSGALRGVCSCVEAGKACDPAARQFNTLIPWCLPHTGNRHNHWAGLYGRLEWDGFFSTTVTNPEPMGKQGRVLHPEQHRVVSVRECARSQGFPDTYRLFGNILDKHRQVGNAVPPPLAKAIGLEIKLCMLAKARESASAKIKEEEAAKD
# DNMT1 interf DR: counter-screen for DNMT1 inhibitors: spectral interference, dose response | shares compounds with DNMT1 block | molecular beacon fluorescence | IC50, µM | 200 tested, under 10 active | AID 602382; call rule not given here
# DNMT1 inh conf: confirmation of human DNMT1 inhibitors; DNMT1 molecular beacon HinP1I cleavage, fluorescence; inhibition, % at 10 µM; 2,300 compounds, 8% hits; shares compounds with DNMT1 block;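 active = average inhibition of at least 30% in the single-concentration confirmation test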
# DNMT1 interf: beacon fluorescence artifact counter-screen; activation (fluorescence interference), % at 10 µM; DNMT1 molecular beacon spectral interference counterscreen, fluorescence 485/520; shares compounds with DNMT1 block; AID 602387; 2,300 compounds, 1% hits;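 active = activation of at least 30% at 10 µM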;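 note: DNMT1 catalytic domain with a HinP1I cleavage step and a FAM/dabcyl DNA beacon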
# The depositor's hits bear a star; . = no result shown. Shown are actives, neighbours in structure and some others; about 2.3% of the full set was active somewhere.
SMILES,Scp-1 inhibitor,LMPTP block,STEP block,SUMO1 PPI mod,NadD block,DNMT1 block,DNMT1 inh conf,DNMT1 interf,others
CC(=O)N1CCc2nc3ccccc3cc21,.,0,-2,-2,0,-4,.,.,
COc1cc(C(=S)N2CCOCC2)ccc1OC(=O)/C=C/c1ccco1,5,0,0,-14,4,18,.,.,
CC(=O)Nc1ccc(OCc2cn(CC(=O)c3ccc(O)cc3)nn2)cc1,.,0,0,5,32*,57*,4,-6,
CC1CN(c2nc3ccccc3cc2-c2ccccc2)CC(C)O1 (configuration not stated),-4,3,0,4,3,4,.,.,
CN(C)S(=O)(=O)c1cc(NC(=O)c2cc(=O)c3ccccc3o2)ccc1Cl,-8,1,0,-15,2,-3,.,.,
COc1ccc(-c2noc(CCC(=O)N3CCN(c4cccc(OC)c4)CC3)n2)cc1,1,0,1,4,2,3,.,.,
O=C(Nc1cccc(Cl)c1)Nc1nnc(-c2ccncc2)s1,-7,40,8,7,24,30,.,.,
O=C(CCCOc1ccc(Cl)cc1Cl)NNC(=O)c1ccc(NC(=O)c2ccccc2)cc1,41,69*,6,0,24,73*,0,-2,
CCOC(=O)c1cn(CC)c2cc(N3CCN(C)CC3)c(F)cc2c1=O,-11,-1,0,4,-9,-1,.,.,
CCN1C(=O)/C(=C2\SC(=S)N(CCCOC)C2=O)c2ccccc21,-6,2,1,-1,4,3,.,.,
C=CCC[C@@H](Cc1ccc(F)cc1)C(=O)O[C@H](CNC(=O)[C@@H](CC=C)CC(=O)N[C@H](CO)Cc1ccccc1)c1ccccc1,-6,0,3,0,2,83*,0,3,
c1ccc(COc2ccc(-c3cc4nc(NCCCn5ccnc5)ccn4n3)cc2)cc1,.,-4,3,-24,24,-28,.,.,
O=C(NN1C(=O)C2CC=C(Cl)CC2C1=O)c1ccncc1 (configuration not stated),16,-2,4,9,7,58*,1,1,
C=CCC[C@H](Cc1ccc(F)cc1)C(=O)OC[C@H](Cc1c[nH]c2ccccc12)NC(=O)[C@@H](CC=C)CC(=O)N[C@@H](CO)Cc1ccccc1,-11,1,-2,4,-6,69*,0,-5,
CCOc1ccc2oc(C(=O)Nc3nccs3)c(C)c2c1,-8,3,2,1,-5,68*,3,4,
COc1ccc(O)c(C(c2c(C)[nH][nH]c2=O)c2c(C)[nH][nH]c2=O)c1,1,9,2,43*,5,53*,1,-2,
S=C(NCc1ccco1)NCc1ccco1,4,9,13,5,-4,50,1,-1,
O=C(C[C@H]1C[C@H](C(=O)N2CCCCC2)[C@@]2(CCc3ccccc3)c3[nH]c4ccc(Cl)cc4c3CCN2C1=O)NCCC1=CCCCC1,1,1,4,4,30,61*,6,1,
C/C(=N\NC(=O)c1nnn(-c2nonc2N)c1-c1ccc2c(c1)OCO2)c1ccc(C)cc1,-2,1,-2,-1,29,6,.,.,
Cc1cccc(NC(=O)c2cc3c(=O)n4ccccc4nc3n(CC(C)C)c2=N)c1,9,1,1,-1,9,62*,1,2,
N#CCCN(Cc1ccccc1)C(C(=O)NC1CCCCC1)c1cc2ccccc2o1 (configuration not stated),.,6,2,7,-1,-5,.,.,
Cc1cccc(NS(=O)(=O)c2ccc3[nH]c(=O)[nH]c3c2)c1C,-2,-2,-1,-1,-5,-3,.,.,
COC(=O)C=CSC(=S)C1CCCC1=N (configuration not stated),.,0,6,-1,0,-1,.,.,
Cc1ccc(-c2cc(C(=O)N3CCOCC3)c3ccccc3n2)o1,-7,0,-3,-7,-2,1,.,.,
Cc1ccc(S(=O)(=O)c2cc(Nc3ccccc3)ccc2O)cc1,-6,2,-1,-7,2,-23,.,.,
COC(=O)CN1C(=O)S/C(=C/c2ccc(N3CCCCC3)o2)C1=O,0,2,-58,-130,6,67*,70*,52*,
O=C(c1coc(=O)c(Br)c1)N1CCCc2ccccc21,19,10,6,9,7,58*,2,3,

# Screens from PubChem.
